Common to all, as to assay type: functional
Test [1] is described as follows: Inhibitory concentration against proliferation of mouse splenocytes was determined by measuring mitochondrial dehydrogenase activity using MTT assay. Summed up:
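Mouse splenocyte proliferation measured by a 72 h MTT assay, with mitochondrial dehydrogenase activity of surviving cells as read-out. Test agents were in acetate form. Cyclosporin A was included as a comparator. IC50 taken as the concentration giving 50% inhibition.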

The species entered for test [2] is Mus musculus. Kind of test: Effect on level of IL-4 secretion in mice splenocytes following treatment with 25 uM compound done for 72 hr at 37 degree C. The gist of the method: (§1)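 Mouse spleen cells stimulated with concanavalin A in the presence of 25 µM test agent (acetate form) at 37 °C, 5% CO2 for 72 h. Cytokine levels (IL-4 or IFN-γ) in the culture supernatant measured by mouse ELISA kit. Reduction expressed relative to control. Means ± SEM of at least three independent experiments.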

Test [3] is filed under the species Mus musculus. Put plainly: Effect on level of IFN-gamma secretion splenocytes in mice following treatment with 25 uM compound done for 72 hr at 37 degree C. The gist of the method:
as §1

Compound `O=C(O)[C@H]1N[C@H](CO)[C@H](O)[C@H](O)[C@H]1O` came in with a half-maximal inhibitory concentration (IC50) in test [1] of 340 µM. Further, the figures for the Reduction in the test listed under Mus musculus [2] and in the test filed under Mus musculus [3] were 30.8% and 31.2%, respectively.
For `OC[C@H]1N[C@H](CO)[C@H](O)C(O)[C@H]1O` (stereo not given in full) the same measures were 519 µM, 69.2% and 75.89%.
For `OC[C@@H]1N[C@@H](CO)[C@H](O)C(O)[C@H]1O` (stereo not given in full) the same measures were 272 µM, 84.6% and 51.6%.
As for `OC[C@@H]1N[C@H](CO)[C@H](O)[C@@H](O)[C@H]1O`, the IC50 in test [1] amounted to 332 µM. For the same compound, the Reduction amounted to 92.3% in the test listed under Mus musculus [2] and 86.2% in the test filed under Mus musculus [3].
For `O=C(O)[C@H]1N[C@@H](CO)[C@H](O)[C@H](O)[C@H]1O` the same measures were 346 µM, 92.3% and 24.2%.

Values taken from ChEMBL document CHEMBL1139521, “Synthetic iminosugar derivatives as new potential immunosuppressive agents” (J Med Chem, 2005).
